TNAP act hi DEA: activators of human TNAP at high phosphate acceptor concentration. P05186. purified TNAP, CDP-star luminescence, 1 M DEA, 30 min; hits give high values; 0 = EDTA background, 1 = DMSO-only activity. 200,000 tested, under 10 active. AID 1136. activation factor at 20 µM;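 active means activation factor at least 2 at 20 µM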
Target sequence (P05186 whole entry, looked up): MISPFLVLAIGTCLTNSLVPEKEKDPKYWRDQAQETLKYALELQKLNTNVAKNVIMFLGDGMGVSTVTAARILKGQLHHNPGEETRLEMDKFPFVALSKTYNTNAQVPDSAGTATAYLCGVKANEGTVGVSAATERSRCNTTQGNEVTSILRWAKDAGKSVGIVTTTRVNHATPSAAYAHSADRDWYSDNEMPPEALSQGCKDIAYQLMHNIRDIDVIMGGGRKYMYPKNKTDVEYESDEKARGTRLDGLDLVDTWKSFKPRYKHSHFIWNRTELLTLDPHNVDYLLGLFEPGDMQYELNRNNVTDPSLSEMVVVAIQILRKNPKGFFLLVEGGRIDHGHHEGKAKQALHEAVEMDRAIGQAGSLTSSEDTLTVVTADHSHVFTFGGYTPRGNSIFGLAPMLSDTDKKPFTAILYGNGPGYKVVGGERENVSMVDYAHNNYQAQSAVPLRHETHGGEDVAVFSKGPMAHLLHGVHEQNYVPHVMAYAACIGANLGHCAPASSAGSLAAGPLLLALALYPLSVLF
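Control set: EDTA negative control, DMSO positive control / Assay system: human TNAP / Quantity: TNAP 1/800 final / Evaluation: TNAP activation factor scaled between EDTA and DMSO control wells / Measured by: luminescent substrate turnover signal / Compound dosing: one dose, 20 µM / Times: 30 min enzyme reaction at room temperature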
TNAP inh noacc: inhibitors of human TNAP without phosphate acceptor | P05186 | purified TNAP, CDP-star luminescence, 30 min | inhibition, % at 20 µM | 0.26% of 200,000 active;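 active means tissue-nonspecific alkaline phosphatase inhibition above about 50% at 20 µM in the single-dose screen, limit read from the data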
WT yeast gro inh: growth inhibition of WT yeast, mitochondrial fusion screen | 2.1% of 190,000 active | inhibition, % at 10 µM | mitochondrial fusion phenotypic screen, WT strain; in the data active means inhibition above about 58%; tested in S. cerevisiae
TNAP inh hi DEA: blocks human TNAP under high phosphate acceptor concentration | 0.03% of 200,000 active | P05186 | purified TNAP, CDP-star luminescence, 1 M DEA | inhibition, % at 20 µM;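 active means over 50% inhibition of tissue-nonspecific alkaline phosphatase at 20 µM in the single-dose screen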
Arbovirus anti: antivirals against arbovirus infection; arbovirus infection cell-based antiviral screen; inhibition, % at 10 µM; 0.37% of 200,000 active; AID 1251; in the data active means inhibition above about 30%
Numbers stand for hits; 0 = inactive; - = no result given. Compounds with a hit are over-represented: about 2.6% of the library has one in this group of screens.

SMILES	TNAP act hi DEA	TNAP inh noacc	WT yeast gro inh	TNAP inh hi DEA	Arbovirus anti
O=C(c1ccccc1)c1ccccc1N=Cc1c(O)[nH]c(=O)[nH]c1=O	0	0	0	0	0
CCC(=NCc1ccc2c(c1)OCO2)c1c(O)n(C2CCCCC2)c(=O)[nH]c1=O	0	0	62	0	0
Cc1ccc(NP(=O)(Oc2ccccc2F)Oc2ccccc2F)cc1	0	0	0	0	0
Clc1ccc2c(c1)C(c1ccccc1Cl)=NCc1nnc(N3CCN(CCOc4ccccc4)CC3)n1-2	0	0	60	0	0
CC1(C)OC(c2ccccc2)=C/C(=C/C=C2C(=O)NC(=S)NC2=O)O1	0	59	0	0	0
CCN(CC)c1ccc(CNCCc2ccc(F)cc2)cc1	0	0	0	0	0
CN1C2CCC1CC(=NO)C2	0	0	0	0	0
Cc1cccc(-n2c(-c3ccccc3)nc3ccccc3c2=O)n1	0	0	0	0	0
CC(C)(O)[C@H]1O[C@H]2CC[C@@]3(C)[C@@](O)(CC[C@H]4Cc5c([nH]c6ccccc56)[C@@]43C)C2=CC1=O	0	0	74	0	0
CN1C2CCC1/C(=C/c1ccccn1)C(=O)/C2=C\c1ccccn1	0	0	81	0	0
CCc1ccc(NP(=O)(Oc2ccccc2F)Oc2ccccc2F)cc1	0	0	62	0	0
CCOC(=O)CC1=C(C(=O)OCC)C2(C(=O)N1CC(=O)OC)C(C#N)=C(N)Oc1ccccc12 (stereo not drawn)	0	0	66	0	0
CSc1ncc(/C=C2/C(=O)NC(=O)N(c3ccc(Cl)cc3)C2=O)cn1	0	0	0	0	0
CCCCC(=O)N/N=C/c1c(O)n(Cc2ccco2)c(=O)[nH]c1=O	0	69	0	0	0
O=C(c1ccc2c3c(cccc13)CC2)C1CCCN(CC2CC2)C1 (stereo not drawn)	0	0	0	0	0
Cc1nn(Cc2ccccc2)c(Cl)c1C(=O)OCC(=O)NCC1CCCO1 (stereo not drawn)	0	0	0	0	0
O=c1[nH]c(=O)n(Cc2ccco2)c(O)c1C=NCc1ccco1	0	0	0	0	0
CCc1ccc(-n2c(O)c(/C=N/NC(=O)c3ccncc3)c(=O)[nH]c2=O)cc1	0	0	0	0	0
O=C(c1ccc(Cl)cc1)C1CCCN(Cc2ccc3ncccc3c2)C1 (stereo not drawn)	0	0	0	0	0
CN1CCc2nc(N)c(C#N)c(-c3ccccc3)c2C1	0	0	0	0	0
CCCCn1c(=O)c(C(=O)Nc2ccsc2C(=O)OC)c(O)c2ccccc21	0	0	0	0	0
COC(=O)C(=O)N1CC2(C)CNCC(C)(C1)C2=O	0	0	0	0	0
CN1CCc2nc3sc(C#N)c(N)c3c(-c3cccs3)c2C1	0	0	0	0	32
CCC(C)n1c(O)c(/C=N/NC(=O)c2ccncc2)c(=O)[nH]c1=S (stereo not drawn)	0	75	0	0	0
CC/C(=C\C=C\[C@@H]1C=C[C@@H]2CCC[C@H]2[C@@H]1C(=O)c1ccc[nH]1)[C@@H]1O[C@@H]([C@@H](C)C(=O)O)CC[C@@H]1C	0	0	81	0	0
SMILES	TNAP act hi DEA	TNAP inh noacc	WT yeast gro inh	TNAP inh hi DEA	Arbovirus anti
CN1C(=O)C(=Cc2ccc(N3CCCCCC3)o2)C(=O)N(C)C1=S	0	0	0	0	0
NC(=O)Nc1ccc(C(=O)OCC(=O)Nc2ccc(Cl)cc2C(=O)c2ccccc2)cc1	0	0	0	0	0
Cc1cccc(N/N=C(\C(N)=O)C2=NC(C)(C)Cc3ccccc32)c1	0	0	0	0	0
N=C(N)c1c(O)n(C2CCCCC2)c(=O)n(C2CCCCC2)c1=O	0	0	96	0	0
C=CCN1C(=O)NC(=O)/C(=C/c2ccc(N(C)C)c(Br)c2)C1=O	0	0	0	0	0
Cc1cc(Cl)ccc1C(=O)C1CCCN(C2CCSCC2)C1 (stereo not drawn)	0	0	0	0	0
c1ccc(-c2[nH]c(-c3ccccc3)[n+](CC3CO3)c2-c2ccccc2)cc1 (stereo not drawn)	0	0	59	0	0
CCc1ccccc1N1C(=O)/C(=C/c2ccc(N3CCN(C)CC3)o2)C(=O)NC1=S	0	51	0	0	0
CCn1c(O)c(/C=N/NC(=O)c2ccncc2)c(=O)[nH]c1=S	0	84	0	0	0
CCOC(=O)C1CCN(C=C2C(=O)N(C)C(=S)N(C)C2=O)CC1	0	0	0	0	0
CCC(C)N1C(=O)/C(=C/c2ccc3c(c2)CCN3CCCCl)C(=O)NC1=S (stereo not drawn)	0	0	0	0	0
CCCCCc1nc2c(c(=O)c3ccccc3n2C)c(=O)n1C1CCCCCC1	0	0	97	0	0
Cc1c2ccncc2c(C)c2c1[nH]c1ccccc12	0	0	66	0	0
CN(C)c1ccc(-[n+]2c(-c3ccccc3)cc(-c3ccccc3)cc2-c2ccccc2)cc1	0	0	77	0	0
CCCCCc1nc2ccccc2c(=O)n1-c1ccccc1[N+](=O)[O-]	0	0	0	0	0
Cc1cccc(C)c1NC(=O)c1cccn(Cc2ccc3c(c2)OC(F)(F)O3)c1=O	0	0	61	0	0
CN(CC1COc2ccccc2O1)c1nc(-c2cccnc2)nc2ccccc12 (stereo not drawn)	-	-	80	-	0
Clc1ccc(OCC#CCN2CCCC2)cc1	0	0	0	0	0
CC(=O)c1ccc(OC(C)C)c(Cc2c(O)[nH]c(=S)[nH]c2=O)c1	0	0	0	0	0
O=c1[nH]sc2cc(F)ccc12	0	0	73	0	0
Clc1ccc2c(c1)C(c1ccccc1Cl)=NCc1nnc(N3CCN(CCSc4ccccc4)CC3)n1-2	0	0	76	0	0
Cc1cccc(N2C(=O)/C(=C/c3ccc(N4CCN(C)CC4)o3)C(=O)NC2=S)c1C	0	51	0	0	0
COc1cc(OC)c(C=O)c(OC(=O)N(C)C)c1	0	0	0	0	0
O=c1c(C=NCc2cccs2)c(O)n(C2CCCCC2)c(=O)n1C1CCCCC1	0	0	0	0	0
Cn1c(O)c(/C=C/C=Nc2ccccc2)c(=O)n(C)c1=S	0	0	0	0	0
SMILES	TNAP act hi DEA	TNAP inh noacc	WT yeast gro inh	TNAP inh hi DEA	Arbovirus anti
CN1CCN(Cc2nnc3n2-c2ccc(Cl)cc2C(c2ccccc2)=NC3)CC1	0	0	0	0	0
CC1CCC(C(C)C)C(OC(=O)COC(=O)c2ccccc2N)C1 (stereo not drawn)	0	0	60	0	0
O=c1[nH]c(=S)n(C2CC2)c(O)c1/C=N/Nc1ccccc1	0	0	58	0	0
COc1ccc2ccc(O)c(CN3CC=C(c4ccccc4)CC3)c2c1	0	0	61	0	30
CC(C)Oc1cc(-n2c(=S)[nH]c3ccccc3c2=O)c(Cl)cc1Cl	0	0	60	0	0
CC1=NN(c2ccccc2)C(=O)/C1=C/c1c(O)[nH]c(=O)[nH]c1=O	0	0	0	0	0
CC1=NN(c2ccccc2)C(=O)/C1=C/c1c(O)[nH]c(=S)[nH]c1=O	0	0	76	0	0
COc1ccc2c(CN3CC=C(c4ccccc4)CC3)cc(=O)oc2c1	0	0	0	0	0
O=P(Nc1cccc(Cl)c1)(Oc1ccccc1)Oc1ccccc1	0	0	79	0	0
